Assay results published in ChEMBL document CHEMBL4346672, “Antimicrobial and KPC/AmpC inhibitory activity of functionalized benzosiloxaboroles” (Eur J Med Chem, 2019).
In brackets after ≈: the same amount, converted by molar mass.

What was measured:
[1] = target: Class A carbapenemase KPC-2 (Escherichia coli) (UniProt A8DS27); assay: Inhibition of beta lactamase KPC-2 in Escherichia coli 76 assessed as potentiation of ceftazidime-induced antibacterial activity by measuring ceftazidime MIC at 16 mg/L incubated for 18 hrs by broth dilution method (reference value: >[…] mg/L)
[2] = tested on: Klebsiella pneumoniae ATCC BAA-1705; assay: Inhibition of beta lactamase KPC-2 in Klebsiella pneumoniae ATCC BAA 1705 assessed as potentiation of meropenem-induced antibacterial activity by measuring meropenem MIC at 16 mg/L incubated for 18 hrs by broth dilution method (reference value: […] mg/L)
Burkholderia cepacia = assay: Bactericidal activity against Burkholderia cepacia ATCC 25416 measured after 18 hrs by CLSI broth dilution method; assay type: functional; settings: ATCC 25416, 18 h
Outline: (§1)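 Strains stored at -80 °C and subcultured twice on tryptic soy agar before testing. Compounds dissolved in DMSO. […] MBC then determined per CLSI recommendations.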

[3] = tested on: Bordetella bronchiseptica; assay: Bactericidal activity against Bordetella bronchiseptica ATCC 4617 measured after 18 hrs by CLSI broth dilution method; assay type: functional; settings: ATCC 4617, 18 h; outline: as §1
Enterococcus faecium = assay: Bactericidal activity against Enterococcus faecium ATCC 6057 measured after 18 hrs by CLSI broth dilution method; assay type: functional; settings: ATCC 6057, 18 h; outline: as §1

Row | Compound | MIC [1] | MIC [2] | MBC (Burkholderia cepacia) | MBC [3] | MBC (Enterococcus faecium)
1 | C[Si]1(C)OB(O)c2cc3c(c(F)c21)COB3O | > 64 µg/mL | 64 µg/mL |  |  | 
2 | C[Si]1(C)OB(O)c2ccc(F)c(F)c21 | > 64 µg/mL | 64 µg/mL |  |  | 
3 | C[Si]1(C)OB(O)c2c(F)c(F)c(F)c(F)c21 | > 64 µg/mL | 64 µg/mL |  |  | 
4 | C[Si]1(C)OB(O)c2c(F)c3c(c(F)c21)B(O)OC3 | > 64 µg/mL | 64 µg/mL | 100 µg/mL (≈ 371 µM) | 400 µg/mL (≈ 1480 µM) | 
5 | C[Si]1(C)OB(O)c2ccc(C(F)(F)F)cc21 |  |  |  |  | 50 µg/mL (≈ 203 µM)
6 | C[Si]1(C)OB(O)c2ccc(B(O)O)cc21 | > 64 µg/mL | 32 µg/mL |  |  | 400 µg/mL (≈ 1800 µM)
